Laboratory results published in ChEMBL document CHEMBL2040777, “N-Aryl-N'-(chroman-4-yl)ureas and thioureas display in vitro anticancer activity and selectivity on apoptosis-resistant glioblastoma cells: screening, synthesis of simplified derivatives, and structure-activity relationship analysis” (Eur J Med Chem, 2012).
Active and inactive are the calls of the source. No cut-off for these calls is given here.

Assays:
T98G [1] = experiment: Growth inhibition of human T98G cells after 72 hrs by MTT assay; format: functional, cell-based
In short: (§1)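 Glioma lines were grown in RPMI with 10% heat-inactivated FCS, 4 mM glutamine, gentamicin and penicillin-streptomycin. Cells were plated for 24 h at 10,000–40,000 cells/mL, then exposed to compound for 72 h. MTT reduction to formazan was read at 570 nm (reference 630 nm). Six replicates were run.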

[2] = Growth inhibition of human U373 cells after 72 hrs by MTT assay; format: functional, cell-based, U-373MG ATCC; conditions: U373 MG; in short: as §1
[3] = Growth inhibition of human Hs683 cells after 72 hrs by MTT assay; format: functional, cell-based; conditions: Hs 683, 72 h; in short: as §1
T98G [4] = experiment: Selectivity index, ratio of IC50 for mouse astrocytes to IC50 for human T98G cells
B16-F10 = experiment: Growth inhibition of mouse B16F10 cells after 72 hrs by MTT assay; format: functional, cell-based; conditions: B16-F10, 72 h
[5] = Selectivity index, ratio of IC50 for mouse astrocytes to IC50 for human U373 cells; parameters: species or system U-373MG ATCC
Hs 683 = experiment: Selectivity index, ratio of IC50 for mouse astrocytes to IC50 for human Hs683 cells
[6] = Cell cycle arrest in human U373 cells assessed as accumulation at G0/G1 phase at 3 to 10 uM after 24 hrs by propidium iodide staining-based flow cytometric analysis; format: functional; conditions: U-373MG ATCC
U-373MG ATCC = experiment: Induction of apoptosis in human U373 cells assessed as increase in subG1 cell population at 3 to 10 uM after 24 hrs by flow cytometric analysis; format: functional, cell-based
[7] = Cell cycle arrest in human U373 cells assessed as accumulation at G0/G1 phase at 10 to 30 uM after 24 hrs by propidium iodide staining-based flow cytometric analysis; format: functional; conditions: U-373MG ATCC

| Structure (SMILES) | IC50 (T98G [1]) [µM] | IC50 [2] [µM] | IC50 [3] [µM] | Ratio IC50 (T98G [4]) | IC50 (B16-F10) [µM] | Ratio IC50 [5] | Ratio IC50 (Hs 683) | Activity [6] | Activity (U-373MG ATCC) | Activity [7] |
| --- | --- | --- | --- | --- | --- | --- | --- | --- | --- | --- |
| CC1(C)CC(NC(=O)Nc2ccc(Cl)cc2)c2cc(F)ccc2O1 (stereo not given) | 30 | 24 | 25 | – | – | – | – | – | – | – |
| COc1ccc(Cl)cc1CNC(=S)Nc1ccc([N+](=O)[O-])cc1 | 35 | 22 | 15 | – | – | – | – | – | – | – |
| COc1ccc(NC(=S)NC2CC(C)(C)Oc3ccc(Br)cc32)cc1 (stereo not given) | 33 | 40 | 29 | – | – | – | – | – | – | – |
| CC1(C)CC(NC(=S)Nc2cccc([N+](=O)[O-])c2)c2cc(Br)ccc2O1 (stereo not given) | 4 | 4 | 3 | 2 | 5 | 2 | 2 | – | – | – |
| CC1(C)CC(NC(=S)Nc2ccc(Cl)cc2)c2cc(Br)ccc2O1 (stereo not given) | 22 | 7 | 9 | 2 | 7 | 2 | 2 | Active | inactive | – |
| CC1(C)CC(NC(=O)NCc2ccccc2)c2cc(Br)ccc2O1 (stereo not given) | 38 | 27 | 38 | – | – | – | – | – | – | – |
| CC1(C)CC(NC(=O)Nc2ccccc2)c2cc(Cl)ccc2O1 (stereo not given) | 34 | 68 | 33 | – | – | – | – | – | – | – |
| CC1(C)CC(NC(=S)Nc2cccc([N+](=O)[O-])c2)c2cc(Cl)ccc2O1 (stereo not given) | 4 | 3 | 3 | 3 | 6 | 3 | 3 | Active | inactive | – |
| COc1ccc(Cl)cc1C(=O)NCCc1ccc(S(=O)(=O)NC(=O)NC2CCCCC2)cc1 [GLYBURIDE] | – | > 100 | – | – | – | – | – | – | – | inactive |
| CC1(C)CC(NC(=O)Nc2cccc(Cl)c2)c2cc(Br)ccc2O1 (stereo not given) | 67 | 69 | 61 | – | – | – | – | – | – | – |
| CC1(C)CC(NC(=O)Nc2ccccc2Cl)c2cc(F)ccc2O1 (stereo not given) | 27 | 40 | 29 | – | – | – | – | – | – | – |
| CC1(C)CC(NC(=S)NCc2ccccc2)c2cc(Cl)ccc2O1 (stereo not given) | 99 | 64 | 43 | – | – | – | – | – | – | – |
| CC1(C)CC(NC(=S)NCc2ccccc2)c2cc(Br)ccc2O1 (stereo not given) | 54 | 29 | 34 | – | – | – | – | – | – | – |
| CC1(C)CC(NC(=S)Nc2cccc(C#N)c2)c2cc(Cl)ccc2O1 (stereo not given) | 10 | 7 | 6 | <5 | 6 | <5 | <5 | – | – | – |
| CC1(C)CC(NC(=S)Nc2ccc(C#N)cc2)c2cc(F)ccc2O1 (stereo not given) | 19 | 11 | 14 | 3 | 5 | 3 | 3 | – | – | – |
| CC1(C)CC(NC(=S)Nc2ccccc2)c2cc(Cl)ccc2O1 (stereo not given) | 37 | 46 | 32 | – | – | – | – | – | – | – |
| CC1(C)CC(NC(=O)Nc2cccc(Cl)c2)c2cc(F)ccc2O1 (stereo not given) | 45 | 39 | 38 | – | – | – | – | – | – | – |
| O=[N+]([O-])c1ccc(NC(=S)NC2CCOc3ccc(Cl)cc32)cc1 (stereo not given) | 12 | 8 | 6 | – | – | – | – | – | – | – |
| O=[N+]([O-])c1cccc(NC(=S)NCc2cccc(Cl)c2)c1 | 61 | 32 | 41 | – | – | – | – | – | – | – |
| CC1(C)CC(NC(=S)NCc2ccccc2)c2cc(F)ccc2O1 (stereo not given) | 40 | 27 | 25 | – | – | – | – | – | – | – |
| CC1(C)CC(NC(=S)Nc2ccc([N+](=O)[O-])cc2)c2cc(Br)ccc2O1 (stereo not given) | 5 | 9 | 3 | <2 | 3 | <2 | <2 | – | – | – |
| CC1(C)CC(NC(=S)Nc2cccc(C#N)c2)c2cc(F)ccc2O1 (stereo not given) | 39 | 30 | 33 | – | 35 | – | – | – | – | – |
| CC(C)NC(=S)NC1CC(C)(C)Oc2ccc(Cl)cc21 (stereo not given) | 91 | 57 | 34 | – | – | – | – | – | – | – |
| CC1(C)CC(NC(=O)Nc2ccc(Cl)cc2)c2cc(Br)ccc2O1 (stereo not given) | 27 | 25 | 24 | 5 | 9 | 5 | 5 | – | – | – |
| CCC(C)(C)NC1=NS(=O)(=O)c2cc(Cl)ccc2N1 | – | > 100 | – | – | – | – | – | – | – | – |
